TRPC4 act = opens the mouse TRPC4 cation channel; actives 0.49% (n = 310,000); B-score at 10 µM; AID 2237; HEK293 TRPC4beta/mu-opioid, Fluo4 calcium fluorescence; active compounds read high;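 active means B-score above 5 SD of library B-scores, and initial fluorescence ratio not above library mean plus 5 SD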;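 further: positive B-score marks a calcium rise read as TRPC4 activation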
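Material: HEK293 stable line with TRPC4beta plus mu-opioid receptor; technique: Fluo4 calcium-sensitive dye fluorescence, kinetic, 1 Hz baseline; timing: Fluo4 dye loading 45 min at room temperature, 110 s recording; controls: assay buffer as low control, maximal DAMGO as high control; read-out: integrated baseline-normalised fluorescence ratio, converted to per-well B score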
TRPC4 PAM = allosterically enhances the mouse TRPC4 cation channel; Q9QUQ5; HEK293 TRPC4beta/mu-opioid, DAMGO EC20, Fluo-4 Ca2+ flux; active compounds read high; B-score at 10 µM; actives 0.42% (n = 310,000); AID 2227;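 active means B-score of calcium response area above 5 SD of library B-scores, with initial fluorescence ratio within 5 SD of library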;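 further: B-score of integrated fluorescence ratio over time as area under calcium response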
TRPC6 activator = activators of mouse TRPC6 channel | actives 0.13% (n = 310,000) | B-score at 10 µM | HEK293-TRPC6 membrane potential dye fluorescence; active compounds read high | Q61143;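 active means B-score of the integrated fluorescence ratio above library mean plus 3 SD, and starting fluorescence ratio within library mean plus 5 SD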;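 further: higher score means more depolarization so channel activation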
Target sequence (Q61143 whole entry, looked up): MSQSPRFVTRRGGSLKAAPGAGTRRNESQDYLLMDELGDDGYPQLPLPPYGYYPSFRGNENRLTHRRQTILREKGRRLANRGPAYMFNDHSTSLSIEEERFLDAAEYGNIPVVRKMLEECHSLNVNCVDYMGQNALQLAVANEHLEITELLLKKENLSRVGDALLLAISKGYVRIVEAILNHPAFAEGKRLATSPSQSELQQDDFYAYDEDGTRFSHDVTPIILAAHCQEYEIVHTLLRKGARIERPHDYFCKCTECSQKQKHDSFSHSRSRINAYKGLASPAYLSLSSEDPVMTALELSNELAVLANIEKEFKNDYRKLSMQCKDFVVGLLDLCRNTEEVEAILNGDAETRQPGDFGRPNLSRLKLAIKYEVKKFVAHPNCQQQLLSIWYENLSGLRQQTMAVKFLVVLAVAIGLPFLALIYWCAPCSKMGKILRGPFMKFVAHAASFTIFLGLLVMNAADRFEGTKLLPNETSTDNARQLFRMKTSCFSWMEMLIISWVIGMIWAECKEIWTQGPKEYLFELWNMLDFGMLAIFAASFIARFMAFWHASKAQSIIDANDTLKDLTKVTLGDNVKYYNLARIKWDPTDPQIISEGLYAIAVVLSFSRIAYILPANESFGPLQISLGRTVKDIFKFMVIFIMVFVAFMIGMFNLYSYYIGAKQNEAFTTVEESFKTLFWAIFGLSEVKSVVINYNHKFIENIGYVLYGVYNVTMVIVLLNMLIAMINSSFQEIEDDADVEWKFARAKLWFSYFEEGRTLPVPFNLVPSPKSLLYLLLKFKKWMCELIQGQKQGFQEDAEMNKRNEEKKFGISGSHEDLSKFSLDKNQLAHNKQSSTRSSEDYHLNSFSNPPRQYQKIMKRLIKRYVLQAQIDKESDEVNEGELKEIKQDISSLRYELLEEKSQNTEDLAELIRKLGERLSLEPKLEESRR
TRPC4 block = TRPC4 (mouse) channel inhibition; actives 0.39% (n = 300,000); HEK293 TRPC4beta/mu-opioid, DAMGO-evoked Fluo4 calcium flux; active compounds read low; Q9QUQ5; B-score at 10 µM;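 active means B-score over 3 SD under the library average, no early fluorescence shift, positive overall ratio signal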
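System: stable TRPC4beta/mu-opioid receptor HEK293 cells; Dosing: single-point compound dosing; Measured by: Fluo4 Ca2+ flux fluorescence; Read-out basis: per-well B score of integrated baseline-normalized Fluo4 ratio.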
TRPC6 inhibitor = inhibitors of mouse TRPC6 channel | Q61143 | HEK293-TRPC6, membrane potential dye, ACh-evoked depolarization; active compounds read low | B-score at 10 µM | actives 1.1% (n = 310,000);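 active means B-score under library mean minus 3 SD, initial fluorescence not abnormally high, positive integrated signal ratio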;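 further: B-score derived from integrated fluorescence ratio over the kinetic read; more negative B-score means stronger inhibition of depolarization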
TRPC4 sel inh 2 = second check of whether TRPC6 inhibitors also affect mouse TRPC4; HEK293 TRPC4/MOR, membrane potential dye fluorescence; channel activated by saturating DAMGO dose; shares compounds with TRPC6 inhibitor; actives 42% (n = 920); inhibition, % at 10 µM;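 active means compounds whose fluorescence signal differed from control wells by over 3 SD, either direction, in both duplicate plates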
TRPC4 spec = tests whether TRPC6 inhibitors also affect mouse TRPC4; shares compounds with TRPC6 inhibitor; HEK293 TRPC4/mu-opioid, membrane potential fluorescence; activity change, negative = inhibition, % at 10 µM; actives 61% (n = 920); AID 2777;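 active means rise or fall in signal beyond 3 SD of buffer-only wells in both replicate plates, either sign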;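 further: integrated kinetic ratio of fluorescence range over baseline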
HEK293 MPD ctr 2-1 = second check of TRPC6 inhibitor effects in parental HEK293 cells | shares compounds with TRPC6 inhibitor | parental HEK293 membrane potential dye fluorescence; maximal acetylcholine challenge after compound addition | signal change vs control, % at 10 µM | actives 31% (n = 920) | AID 2779;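 active means membrane potential signal moving either way by over 3 SD of the maximum-effect control, in both duplicate plates, meaning non-specific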
HEK293 MPD ctr-1 = counter-screen for TRPC6 inhibitors: effect in parental HEK293 cells. shares compounds with TRPC6 inhibitor. parental HEK293 membrane potential dye fluorescence. membrane potential signal change, % at 10 µM. actives 60% (n = 920). AID 2780;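 active means membrane potential signal shifting up or down by more than 3 SD of buffer-only wells, on both duplicate plates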
HEK293 MPD ctr-2 = counter-screen for TRPC6 modulators: effect in parental HEK293 cells. shares compounds with TRPC6 inhibitor. membrane potential dye fluorescence. membrane potential signal change, % at 10 µM. actives 51% (n = 2,400). AID 488924;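 active means membrane potential signal moves up or down beyond 5 SD from buffer-only wells, on both duplicate plates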
HEK293 MPD ctr 2-2 = second check of TRPC6 modulator effects in parental HEK293 cells; actives 14% (n = 2,400); inhibition, % at 10 µM; shares compounds with TRPC6 inhibitor; AID 488926; membrane potential dye fluorescence; after compound, maximal acetylcholine stimulation;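 active means membrane potential signal drops by more than 5 SD from the mean control signal, in both duplicate plates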;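 further: plate controls were acetylcholine ECmax control wells for no effect and buffer only wells for full effect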
TRPC4 ctr mod = selectivity of TRPC6 modulators against mouse TRPC4; shares compounds with TRPC6 inhibitor; actives 69% (n = 2,400); percent change from control (negative = decrease, positive = increase), % at 10 µM; HEK293 TRPC4/mu-opioid, membrane potential fluorescence;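 active means membrane potential signal moved up or down beyond 5 SD of buffer control wells, in both duplicate plates, actives on both sides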;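 further: plate controls were assay buffer wells for no effect and DAMGO maximal-effect wells for full effect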
TRPC4 ctr inh 2 = second check of whether TRPC6 modulators also affect mouse TRPC4 | inhibition, % at 10 µM | actives 55% (n = 2,400) | AID 488928 | shares compounds with TRPC6 inhibitor | HEK293 TRPC4/mu-opioid, membrane potential dye fluorescence; stimulated with maximal-effect DAMGO;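 active means drop in membrane potential signal beyond 5 SD of the control wells in both duplicate plates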;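 further: TRPC4 counter screen for TRPC6 hits run under conditions tuned for TRPC6 not TRPC4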
TRPC6 block conf = mouse TRPC6 inhibitor confirmation | shares compounds with TRPC6 inhibitor | AID 488960 | inhibition, % at 10 µM | actives 43% (n = 3,300) | HEK293-TRPC6, membrane potential dye, ACh-evoked depolarization;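 active means fluorescence ratio falls more than 5 SD below the full-stimulation control mean, in both duplicate runs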;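 further: integrated fluorescence ratio of peak minus minimum over baseline after agonist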
TRPC6 act conf = mouse TRPC6 activator confirmation; shares compounds with TRPC6 inhibitor; HEK293-TRPC6 membrane potential dye fluorescence, FDSS; activation, % at 10 µM; actives 11% (n = 2,800); AID 488961;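 active means ratio signal rise beyond 5 SD above unstimulated control wells' mean, seen in both duplicate runs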;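 further: plate controls were buffer EC0 wells for no effect and acetylcholine ECmax response for full effect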
Numbers without * were called inactive; i = inactive; / = no result shown; + = active, no number. Hits are enriched below; roughly 2.3% of the tested compounds scored in any of these assays.

SMILES | TRPC4 act | TRPC4 PAM | TRPC6 activator | TRPC4 block | TRPC6 inhibitor | TRPC6 block conf | TRPC6 act conf | others
O=C(CN1C(=O)/C(=C/c2ccccc2)SC1=S)N1CCN(CCc2ccccn2)CC1 | i | i | i | i | i | / | /
Cc1cccc(NC(=S)NC2CC3CCC(C2)N3Cc2ccco2)c1C (stereo unspecified) | i | i | i | i | i | / | /
CCOC(=O)c1cnc2ccc(OCC)cc2c1N1CCN(C)CC1 | i | i | i | i | -5.5* | i | i | HEK293 MPD ctr-2=-110%*;HEK293 MPD ctr 2-2=i;TRPC4 ctr mod=-18%*;TRPC4 ctr inh 2=43%*
COc1ccc(NC(=O)C(NC(C)=O)C(=O)Nc2ccc(F)cc2)cc1 (stereo unspecified) | i | i | i | i | i | / | /
CCOC(=O)c1cnc2c(cnn2C)c1NCCCn1ccnc1 | i | i | i | i | -7.5* | 73%* | i | HEK293 MPD ctr-2=-352%*;HEK293 MPD ctr 2-2=115%*;TRPC4 ctr mod=-52%*;TRPC4 ctr inh 2=68%*
O/C(=C\c1ccc2ccccc2n1)c1ccncc1 | 66* | i | 46* | i | i | / | 314%* | HEK293 MPD ctr-2=+;HEK293 MPD ctr 2-2=+;TRPC4 ctr mod=186%*;TRPC4 ctr inh 2=48%*
CCN1CCc2c(OCc3ccccc3)cccc2C1=O | i | i | i | i | -5.6* | i | / | HEK293 MPD ctr-2=126%*;HEK293 MPD ctr 2-2=i;TRPC4 ctr mod=21%*;TRPC4 ctr inh 2=i
CCc1nnc(NS(=O)(=O)c2ccc(NCc3cc(Cl)ccc3O)cc2)s1 | i | i | i | i | i | / | /
OC(CNCC1CCCO1)Cn1c2ccccc2c2ccccc21 (stereo unspecified) | i | i | i | i | -6.5* | 84%* | / | HEK293 MPD ctr-2=312%*;HEK293 MPD ctr 2-2=73%*;TRPC4 ctr mod=36%*;TRPC4 ctr inh 2=65%*
CC1(C)Cc2c(cnn2-c2ccccc2)C(NC(=O)CCN2CCCC2=O)C1 (stereo unspecified) | i | i | i | i | i | / | /
COc1c(S(=O)(=O)NCCCn2ccnc2)ccc(Cl)c1Cl | i | i | i | i | i | / | /
N=C(N)SCc1ccc(O)c([N+](=O)[O-])c1 | i | i | i | i | i | / | /
COc1ccccc1N1CCN(C2CCCN(Cc3ccc(Cl)cc3)C2)CC1 (stereo unspecified) | i | i | i | i | i | / | /
c1ccc(-n2cccc2CNC2CCCCC2)cc1 | i | i | i | i | -6.9* | i | / | TRPC4 sel inh 2=i;TRPC4 spec=i;HEK293 MPD ctr 2-1=i;HEK293 MPD ctr-1=i
CCN(CC)CCCCN1c2ccccc2Sc2ccccc21 | i | i | i | i | -6.5* | 48%* | i | HEK293 MPD ctr-2=i;HEK293 MPD ctr 2-2=i;TRPC4 ctr mod=i;TRPC4 ctr inh 2=69%*
CC(C)(C)c1ccc(-c2nc(NCc3cccnc3)c3ccccc3n2)cc1 | i | i | i | i | -6.8* | i | i | HEK293 MPD ctr-2=i;HEK293 MPD ctr 2-2=i;TRPC4 ctr mod=i;TRPC4 ctr inh 2=i
COc1ccc(/C=C/c2onc(C)c2S(=O)(=O)N2CCC(C(=O)N3CCC(C)CC3)CC2)cc1 | i | i | i | i | i | / | /
CC(C(Sc1ccccc1N)c1ccccc1)[N+](=O)[O-] (stereo unspecified) | i | i | i | i | i | / | /
CC(C#N)Sc1ncnc2sc(-c3ccccc3)cc12 (stereo unspecified) | i | i | i | i | i | / | /
COc1ccc2c(c1)c(C)cc[n+]2Cc1ccccc1 | i | i | i | i | -5.2* | 48%* | i | HEK293 MPD ctr-2=-260%*;HEK293 MPD ctr 2-2=i;TRPC4 ctr mod=-48%*;TRPC4 ctr inh 2=52%*
O=C(Nc1nnc(-c2ccc3c(c2)CCCC3)o1)c1ccccc1Cl | i | i | i | i | i | / | /
O=C(NCc1ccco1)c1ccc2ccccc2n1 | i | i | i | i | -5.1* | 44%* | / | HEK293 MPD ctr-2=i;HEK293 MPD ctr 2-2=i;TRPC4 ctr mod=i;TRPC4 ctr inh 2=i
Cc1cc(N2CCC(N(C)C3CCCC3)CC2)nc2cc(O)ccc12 | i | i | i | i | -6.7* | 43%* | i | HEK293 MPD ctr-2=-282%*;HEK293 MPD ctr 2-2=i;TRPC4 ctr mod=-54%*;TRPC4 ctr inh 2=47%*
CCn1c(NC(=O)c2ccccc2)nc2ccccc21 | i | i | i | i | i | / | /
Cc1ccc(S(=O)(=O)N2CCCCC2)cc1C(=O)N(CCc1ccccc1)Cc1ccccc1 | i | i | i | i | i | / | /
CCC1=[N+](C)c2cccc3cccc(c23)N1C | i | i | i | i | -6* | 42%* | i | HEK293 MPD ctr-2=-344%*;HEK293 MPD ctr 2-2=i;TRPC4 ctr mod=-52%*;TRPC4 ctr inh 2=47%*
COc1cc(NC(=O)CCCNC(=O)c2ccc(Cl)cc2)cc(OC)c1OC | i | i | i | i | i | / | /
Cc1cc(C)c2nc(N3CCC(C(=O)NCCCN4CCCCC4)CC3)sc2c1 | i | i | i | i | -8.8* | 52%* | i | TRPC4 sel inh 2=74%*;TRPC4 spec=2.6%*;HEK293 MPD ctr 2-1=i;HEK293 MPD ctr-1=2.9%*
Cc1cc(C)nc(NC(=NCCc2c[nH]c3ccccc23)NC(=O)Nc2ccc(Cl)cc2)n1 | i | i | i | i | i | / | /
